# Experimental data: ChEMBL document CHEMBL4266015, “Scaffold Ranking and Positional Scanning Identify Novel Neurite Outgrowth Promoters with Nanomolar Potency” (2018)
# Columns and labels:
# Format in all cases: functional, Hippocampal neurone
# [1] = Induction of neurite outgrowth in rat hippocampal neurons assessed as neurite total length at 31.25 ng/ml after 48 hrs relative to control
# Method in brief: (§1)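 E18 rat hippocampal neurons were plated on PDL at 1800 cells/well in NbActive4, adhered 2 h, then treated with compound prediluted in medium at 4× final for 48 h. Cells were fixed, stained for βIII-tubulin, imaged and auto-traced. Mean neurite total length is a percentage of DMSO vehicle wells on the same plate. ML-7 was the positive control and plates with Z-factor >0.5 were accepted.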
# [2] = Induction of neurite outgrowth in rat hippocampal neurons assessed as neurite total length at 500 ng/ml after 48 hrs relative to control; method in brief: as §1
# [3] = Induction of neurite outgrowth in rat hippocampal neurons assessed as neurite total length at 62.5 ng/ml after 48 hrs relative to control; method in brief: as §1
# [4] = Induction of neurite outgrowth in rat hippocampal neurons assessed as neurite total length at 15.625 ng/ml after 48 hrs relative to control; method in brief: as §1
# [5] = Induction of neurite outgrowth in rat hippocampal neurons assessed as neurite total length after 48 hrs
# Method in brief: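 Dissociated E18 rat hippocampal neurons were seeded on PDL-coated plates at 1800 cells/well in NbActive4 and allowed to adhere 2 h. Compounds were prediluted in medium at 4× final and added, then cells were grown 48 h (2 DIV). Wells were fixed, immunostained for βIII-tubulin and imaged by automated tracing. ED200% and ED300% values were linearly interpolated from dose-response curves of mean neurite total length.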
# [6] = Induction of neurite outgrowth in rat hippocampal neurons assessed as neurite total length at 125 ng/ml after 48 hrs relative to control; method in brief: as §1
# [7] = Induction of neurite outgrowth in rat hippocampal neurons assessed as neurite total length at 250 ng/ml after 48 hrs relative to control; method in brief: as §1
Structure (SMILES),Activity [1] [%],Activity [2] [%],Activity [3] [%],Activity [4] [%],ED200 [5] [nM],ED300 [5] [nM],Activity [6] [%],Activity [7] [%]
CC1CCC(CN2C(=S)N(CCCC[C@H]3CNC(C4CCCC4)=N3)C[C@H]2C)CC1 (some centres undefined),128.3,322.3,168.1,94.61,130,282,230.7,257.3
CC1CCC(CN2C(=S)N(CCCC[C@H]3CNC(C4CCCC4)=N3)C[C@H]2c2ccccc2)CC1 (some centres undefined),271.9,229.6,305.6,251,2,>520,286.2,270.8
CCC(C)CC1=N[C@@H](CCCCN2C[C@@H](CC(C)C)N(CCCCC(C)C)C2=S)CN1 (some centres undefined),179.8,239.5,222.6,122.8,,,254,258.7
CC(C)CCCCN1C(=S)N(CCCC[C@H]2CNC(CC3CCCC3)=N2)C[C@H]1C,137.9,323.7,175.9,113.8,,,213.9,264.8
CC(C)CCCCN1C(=S)N(CCCC[C@H]2CNC(CCCCc3ccccc3)=N2)C[C@H]1c1ccccc1,170.2,225.1,172.4,113.8,,,259.1,253.9
CC(C)C[C@@H]1CN(CCCC[C@H]2CNC(C3CCCC3)=N2)C(=S)N1CC1CCC(C)CC1 (some centres undefined),255.4,263,253.6,169.9,4,25,311.6,238.5
S=C1N(CCCC[C@H]2CNC(C3CCCC3)=N2)C[C@@H](c2ccccc2)N1CCC1CCCCC1,251.5,185.9,260.5,182.3,7,91,261.9,232.4
CC(C)C[C@@H]1CN(CCCC[C@H]2CNC(C3CCCC3)=N2)C(=S)N1CCC1CCCCC1,256.5,248.7,271,194.9,4,>543,282.9,277.2
CCC(C)CC1=N[C@@H](CCCCN2C[C@@H](C)N(CCC3CCC(C)CC3)C2=S)CN1 (some centres undefined),134.9,293.6,150,97.33,,,166.2,266.7
CCC(C)CC1=N[C@@H](CCCCN2C[C@@H](c3ccccc3)N(CCCCC(C)C)C2=S)CN1 (some centres undefined),179.4,276.3,252.8,121.4,,,263.7,265.8
CC(C)C[C@@H]1CN(CCCC[C@H]2CNC(CCCCc3ccccc3)=N2)C(=S)N1CCCC1CCCCC1,135.5,246.8,199.3,114,,,200.8,267.3
CCC(C)C1=N[C@@H](CCCCN2C[C@@H](c3ccccc3)N(CC3CCC(C)CC3)C2=S)CN1 (some centres undefined),256.2,279.8,296.7,190,5,54,301.9,255.9
CC(C)CCCCN1C(=S)N(CCCC[C@H]2CNC(CCCCc3ccccc3)=N2)C[C@H]1CC(C)C,145.3,239.9,194.1,127.4,,,237.1,265.6
C[C@@H]1CN(CCCC[C@H]2CNC(CC3CCCC3)=N2)C(=S)N1CCCC1CCCCC1,157.6,304.4,188,104.7,,,250.7,245.7679
CC1CCC(CCN2C(=S)N(CCCC[C@H]3CNC(CCCCc4ccccc4)=N3)C[C@H]2C)CC1 (some centres undefined),101.9,296.9,117.7,88.36,,,70.33,237.6
CC1CCC(CN2C(=S)N(CCCC[C@H]3CNC(CCCc4ccccc4)=N3)C[C@H]2c2ccccc2)CC1 (some centres undefined),174.3,221.2261,237.5,184.9,17,>471,269.1,244.7
CC(C)C[C@@H]1CN(CCCC[C@H]2CNC(CCCc3ccccc3)=N2)C(=S)N1CC1CCC(C)CC1 (some centres undefined),197,224.4,246.7,144.9,25,461,256.9,240
CC(C)CCCCN1C(=S)N(CCCC[C@H]2CNC(CCCCc3ccccc3)=N2)C[C@H]1C,100.5,346.7,124.2,116.4,,,160.4,257.3265
CCC(C)CC1=N[C@@H](CCCCN2C[C@@H](c3ccccc3)N(CCCC3CCCCC3)C2=S)CN1 (some centres undefined),200.8,228.1,257.2,139,,,245.5,221.9
C[C@@H]1CN(CCCC[C@H]2CNC(CCCCc3ccccc3)=N2)C(=S)N1CCCC1CCCCC1,122.1,242.7,122,100.8,,,209.7,246.6
CC(C)CCCCN1C(=S)N(CCCC[C@H]2CNC(CC3CCCC3)=N2)C[C@H]1c1ccccc1,234.3,273,279.6,173.9,,,249.2,277.9
CCC(C)C1=N[C@@H](CCCCN2C[C@@H](CC(C)C)N(CC3CCC(C)CC3)C2=S)CN1 (some centres undefined),216.3,264.4,253.6,131.1,10,53,268.2,236
CCC(C)CC1=N[C@@H](CCCCN2C[C@@H](C)N(CCCCC(C)C)C2=S)CN1 (some centres undefined),115.6,323.0821,155,92.45,,,169.1,209.2
S=C1N(CCCC[C@H]2CNC(CCCCc3ccccc3)=N2)C[C@@H](c2ccccc2)N1CCCC1CCCCC1,208.9,183.5,251.6,143.7,,,254.2,221.8
CCC(C)CC1=N[C@@H](CCCCN2C[C@@H](CC(C)C)N(CCCC3CCCCC3)C2=S)CN1 (some centres undefined),178.9,264.0755,261.9,158.9,,,252.9,253.1
CCC(C)CC1=N[C@@H](CCCCN2C[C@@H](C)N(CCCC3CCCCC3)C2=S)CN1 (some centres undefined),121.4,357.5,142.6,102.3,,,196.1,246.1
